Measured values reported in ChEMBL document CHEMBL1129477, “Structure-activity relationships of the quinolone antibacterials against mycobacteria: effect of structural changes at N-1 and C-7” (J Med Chem, 1996).
Values after ≈ are worked out from the molar mass of the structure shown.

Key:
Format in all cases: functional
[1] = test system: Mycolicibacterium smegmatis; assay: Anti-bacterial activity tested against Mycobacterium smegmatis (ATCG 19420)
Escherichia coli = assay: Anti-bacterial activity was tested against Gram-negative EC-1 bacterium
Procedure, shortened: (§1)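 Standard microtitration MIC determination (µg/mL) against four representative Gram-negative and Gram-positive bacterial strains.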

Staphylococcus aureus = assay: Anti-bacterial activity was tested against Gram-positive SA-13 bacterium; procedure, shortened: as §1
Pseudomonas aeruginosa = assay: Anti-bacterial activity tested against Gram-negative PA-7 bacterium; procedure, shortened: as §1
[2] = test system: Mycolicibacterium fortuitum; assay: Anti-bacterial activity tested against Mycobacterium fortuitum (ATCG 6841)
Streptococcus pyogenes = assay: Anti-bacterial activity tested against Gram-positive SP1-1 bacterium; procedure, shortened: as §1

SMILES | MIC [1] [µg/mL] | MIC (Escherichia coli) [µg/mL] | MIC (Staphylococcus aureus) [µg/mL] | MIC (Pseudomonas aeruginosa) [µg/mL] | MIC [2] [µg/mL] | MIC (Streptococcus pyogenes) [µg/mL]
CC(C)N1CCN(c2cc3c(cc2F)c(=O)c(C(=O)O)cn3C2CC2)CC1 | 0.25 (≈ 0.669 µM) | 0.1 (≈ 0.268 µM) | 0.2 (≈ 0.536 µM) | 1.6 (≈ 4.28 µM) | 0.25 (≈ 0.669 µM) | 0.8 (≈ 2.14 µM)
CC1CN(c2cc3c(cc2F)c(=O)c(C(=O)O)cn3C(C)C)CC(C)N1 (stereo not given) | 2 (≈ 5.53 µM) | 1.6 (≈ 4.43 µM) | 3.1 (≈ 8.58 µM) | > 3.1 | 0.5 (≈ 1.38 µM) | > 3.1
NC1CCN(c2cc3c(cc2F)c(=O)c(C(=O)O)cn3C2CCC2)C1 (stereo not given) | 1 (≈ 2.9 µM) | 0.4 (≈ 1.16 µM) | 3.1 (≈ 8.98 µM) | 1.6 (≈ 4.63 µM) | 1 (≈ 2.9 µM) | 1.6 (≈ 4.63 µM)
CCCCN1CCN(c2cc3c(cc2F)c(=O)c(C(=O)O)cn3-c2ccc(F)cc2F)CC1 | 2 (≈ 4.35 µM) | 0.8 (≈ 1.74 µM) | 0.4 (≈ 0.871 µM) | 3.1 (≈ 6.75 µM) | 1 (≈ 2.18 µM) | 3.1 (≈ 6.75 µM)
CNCC1CCN(c2cc3c(cc2F)c(=O)c(C(=O)O)cn3C2CCC2)C1 (stereo not given) | 4 (≈ 10.7 µM) | 0.8 (≈ 2.14 µM) | 0.8 (≈ 2.14 µM) | 3.1 (≈ 8.3 µM) | 2 (≈ 5.36 µM) | 1.6 (≈ 4.28 µM)
CC1CN(c2cc3c(cc2F)c(=O)c(C(=O)O)cn3C(C)(C)C)CC(C)N1 (stereo not given) | 0.06 (≈ 0.16 µM) | 0.2 (≈ 0.533 µM) | 0.4 (≈ 1.07 µM) | 1.6 (≈ 4.26 µM) | 0.06 (≈ 0.16 µM) | > 3.1
CCC1CN(c2cc3c(cc2F)c(=O)c(C(=O)O)cn3-c2ccc(F)cc2F)CCN1 (stereo not given) | 1 (≈ 2.32 µM) | 0.4 (≈ 0.927 µM) | 0.4 (≈ 0.927 µM) | 3.1 (≈ 7.19 µM) | 0.25 (≈ 0.579 µM) | 0.8 (≈ 1.85 µM)
CCN1CCN(c2cc3c(cc2F)c(=O)c(C(=O)O)cn3CC)CC1 | 0.5 (≈ 1.44 µM) | 0.1 (≈ 0.288 µM) | 0.2 (≈ 0.576 µM) | 1.6 (≈ 4.61 µM) | 0.25 (≈ 0.72 µM) | 3.1 (≈ 8.92 µM)
CCn1cc(C(=O)O)c(=O)c2cc(F)c(N3CCC(N)C3)cc21 (stereo not given) | 4 (≈ 12.5 µM) | 0.4 (≈ 1.25 µM) | 1.6 (≈ 5.01 µM) | 0.8 (≈ 2.51 µM) | 1 (≈ 3.13 µM) | 0.8 (≈ 2.51 µM)
CC1CN(c2cc3c(cc2F)c(=O)c(C(=O)O)cn3C(C)C)CCN1 (stereo not given) | 2 (≈ 5.76 µM) | 0.8 (≈ 2.3 µM) | 3.1 (≈ 8.92 µM) | 3.1 (≈ 8.92 µM) | 0.5 (≈ 1.44 µM) | > 3.1
CC(C)n1cc(C(=O)O)c(=O)c2cc(F)c(N3CCNCC3)cc21 | 4 (≈ 12 µM) | 0.8 (≈ 2.4 µM) | > 3.1 | 1.6 (≈ 4.8 µM) | 1 (≈ 3 µM) | > 3.1
CC(C)CN1CCN(c2cc3c(cc2F)c(=O)c(C(=O)O)cn3C2CC2)CC1 | 0.25 (≈ 0.645 µM) | 0.2 (≈ 0.516 µM) | 0.4 (≈ 1.03 µM) | 1.6 (≈ 4.13 µM) | 1 (≈ 2.58 µM) | 1.6 (≈ 4.13 µM)
CNCC1CCN(c2cc3c(cc2F)c(=O)c(C(=O)O)cn3C2CC2)C1 (stereo not given) | 0.5 (≈ 1.39 µM) | 0.2 (≈ 0.556 µM) | 0.2 (≈ 0.556 µM) | 0.8 (≈ 2.23 µM) | 0.25 (≈ 0.696 µM) | 0.1 (≈ 0.278 µM)
CCN1CCN(c2cc3c(cc2F)c(=O)c(C(=O)O)cn3-c2ccc(F)cc2F)CC1 | 1 (≈ 2.32 µM) | 0.4 (≈ 0.927 µM) | 0.2 (≈ 0.464 µM) | 1.6 (≈ 3.71 µM) | 0.5 (≈ 1.16 µM) | 0.8 (≈ 1.85 µM)
CC(C)(C)n1cc(C(=O)O)c(=O)c2cc(F)c(N3CCC(N)C3)cc21 (stereo not given) | 0.13 (≈ 0.374 µM) | 0.2 (≈ 0.576 µM) | 0.4 (≈ 1.15 µM) | 0.4 (≈ 1.15 µM) | 0.06 (≈ 0.173 µM) | 0.4 (≈ 1.15 µM)
CN1CCN(c2cc3c(cc2F)c(=O)c(C(=O)O)cn3C2CC2)CC1 | 0.25 (≈ 0.724 µM) | 0.05 (≈ 0.145 µM) | 0.2 (≈ 0.579 µM) | 0.4 (≈ 1.16 µM) | 0.06 (≈ 0.174 µM) | 1.6 (≈ 4.63 µM)
O=C(O)c1cn(C2CC2)c2cc(N3CCNCC3)c(F)cc2c1=O [CIPROFLOXACIN] | 0.25 (≈ 0.754 µM) | – | – | 0.2 (≈ 0.604 µM) | 0.06 (≈ 0.181 µM) | 0.4 (≈ 1.21 µM)
